According to ChEMBL document CHEMBL1145581, “Design and synthesis of tetrahydroisoquinoline derivatives as potential multidrug resistance reversal agents in cancer” (Bioorg Med Chem Lett, 2008):
The source made the active and inactive calls. The rule behind the calls is not given here.

Columns and labels:
[1] = Antitumor activity against human K562/A02 cells xenografted in nude mouse at 8 mg/kg; assay type: functional
Outline: (§1)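 SCID nude mice received subcutaneous axillary inoculation of log-phase K562/A02 cells at 1 × 10⁷/ml. The cells were maintained in RPMI 1640 with 10% FCS and ADM 1 µg/ml final. When tumors reached a mean diameter of 0.4–0.6 cm, mice were randomized into groups of ten. Drug was given IV three times weekly, alongside adriamycin; vehicle controls were included. Endpoint was tumor weight. Inhibition ratio was calculated relative to the ADM-alone group.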

[2] = target: T1, P-gp (ABCB1) (Homo sapiens, UniProt P08183); assay: Inhibition of Pgp-mediated multidrug resistance activity in human MCF7/ADM cells assessed as Rh123 accumulation at 10 umol/L after 30 mins; assay type: cell-based; conditions: probe Rh123
Outline: (§2)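 MCF-7/ADM cells were maintained with ADM 1 µM and seeded at 4 × 10⁴/ml. They were preincubated 30 min in serum-free RPMI 1640, then given compound (1, 3, 10 µM final) for 30 min. Rh123 10 µM final was added for a further 60 min at 37 °C. After PBS washes and Triton X-100 lysis, intracellular fluorescence was read at ex 488/em 535 nm. Triplicate. Inhibitory ratio = (treated − control)/control × 100, background-corrected.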

[3] = target: T2, ATP-dependent translocase ABCB1 (Rattus norvegicus, UniProt P43245); assay: Inhibition of Pgp-mediated multidrug resistance activity in rat RBMEC cells assessed as Rh123 accumulation at 10 umol/L after 90 mins; assay type: cell-based; conditions: 1.5 h, 10 µM
Outline: (§3)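 Primary rat brain microvascular endothelial cells were grown in DF with 20% FCS to a 90% confluent monolayer. They were preincubated 30 min in serum-free DF. Compound (1, 3, 10 µM final) and Rh123 5 µM final were then added for 90 min, with cells collected at different times. Washed cells were lysed with Triton X-100 and fluorescence read at 488/535 nm. Values were normalized to Coomassie protein. Duplicate, ≥3 experiments.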

[4] = system: K562; assay: Effect on membrane lipid fluidity in human K562 cells; assay type: functional, cell-based
Outline: (§4)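 K562 and K562/A02 cells were grown in RPMI 1640 with 10% FCS and seeded at 1 × 10⁵/ml. They were exposed to 1, 3 or 10 µM compound (final) for 24 h, then washed and labelled with 2 µM DPH for 30 min. After washing, cells were held 10 min at 25 °C. Fluorescence polarization P was read at ex 357.6/em 428.7 nm, with P inversely related to membrane fluidity. Duplicate, ≥3 experiments.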

[5] = system: Rattus norvegicus; assay: Toxicity in Sprague-Dawley rat assessed as ventricular sustained tachycardia by measuring aconitine nitrate level at 2 mg.kg, iv by […]; assay type: organism-based, Cardiac ventricle; conditions: in vivo
Outline: (§5)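 SD rats were anesthetized with urethane 1.2 g/kg ip, and compound in normal saline was given via the femoral vein. Two minutes later, aconitine nitrate was infused IV at constant rate by peristaltic pump. The aconitine dose at onset of premature beats, sustained tachycardia or fibrillation was determined by […]. n = 3.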

[6] = system: Rattus norvegicus; assay: Toxicity in Sprague-Dawley rat assessed as ventricular fibrillation by measuring aconitine nitrate level at 2 mg.kg, iv by […]; assay type: organism-based, Cardiac ventricle; conditions: in vivo; outline: as §5
[7] = Antitumor activity against human K562/A02 cells xenografted in nude mouse at 2 mg/kg; assay type: functional; outline: as §1
[8] = target: T1, P-gp (ABCB1); assay: Inhibition of Pgp-mediated multidrug resistance activity in human MCF7/ADM cells assessed as Rh123 accumulation at 1 umol/L after 30 mins; assay type: cell-based; conditions: probe Rh123; outline: as §2
[9] = target: T1, P-gp (ABCB1); assay: Inhibition of Pgp-mediated multidrug resistance activity in human MCF7/ADM cells assessed as Rh123 accumulation at 3 umol/L after 30 mins; assay type: cell-based; conditions: probe Rh123; outline: as §2
[10] = target: T2, ATP-dependent translocase ABCB1; assay: Inhibition of Pgp-mediated multidrug resistance activity in rat RBMEC cells assessed as Rh123 accumulation at 1 umol/L after 90 mins; assay type: cell-based; conditions: 1.5 h, 1 µM; outline: as §3
[11] = target: T2, ATP-dependent translocase ABCB1; assay: Inhibition of Pgp-mediated multidrug resistance activity in rat RBMEC cells assessed as Rh123 accumulation at 3 umol/L after 90 mins; assay type: cell-based; conditions: 1.5 h, 3 µM; outline: as §3
[12] = system: K562/A02; assay: Decrease in membrane lipid fluidity in human K562/A02 cells at 10 umol/L; assay type: functional, cell-based; outline: as §4
[13] = system: Aorta; assay: Toxicity in Sprague-Dawley rat aorta assessed as vascular contractile activity; assay type: tissue-based; conditions: in vitro
Outline: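 Aortic rings came from SD rats (250–350 g) and were kept at 37 °C under 95% O₂/5% CO₂. Isometric tension was recorded. After 60 min equilibration, rings were contracted with 20 or 80 mM KCl. Drug was then added in increasing concentrations until maximal relaxation. Relaxation was expressed as % of the KCl contraction.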

[14] = system: Rattus norvegicus; assay: Toxicity in Sprague-Dawley rat assessed as ventricular permeature beat by measuring aconitine nitrate level at 2 mg.kg, iv by […]; assay type: organism-based, Cardiac ventricle; conditions: in vivo
[15] = Antitumor activity against human K562/A02 cells xenografted in nude mouse assessed as tumor weight at 2 mg/kg; assay type: functional; outline: as §1

T1 sequence (P08183 whole entry): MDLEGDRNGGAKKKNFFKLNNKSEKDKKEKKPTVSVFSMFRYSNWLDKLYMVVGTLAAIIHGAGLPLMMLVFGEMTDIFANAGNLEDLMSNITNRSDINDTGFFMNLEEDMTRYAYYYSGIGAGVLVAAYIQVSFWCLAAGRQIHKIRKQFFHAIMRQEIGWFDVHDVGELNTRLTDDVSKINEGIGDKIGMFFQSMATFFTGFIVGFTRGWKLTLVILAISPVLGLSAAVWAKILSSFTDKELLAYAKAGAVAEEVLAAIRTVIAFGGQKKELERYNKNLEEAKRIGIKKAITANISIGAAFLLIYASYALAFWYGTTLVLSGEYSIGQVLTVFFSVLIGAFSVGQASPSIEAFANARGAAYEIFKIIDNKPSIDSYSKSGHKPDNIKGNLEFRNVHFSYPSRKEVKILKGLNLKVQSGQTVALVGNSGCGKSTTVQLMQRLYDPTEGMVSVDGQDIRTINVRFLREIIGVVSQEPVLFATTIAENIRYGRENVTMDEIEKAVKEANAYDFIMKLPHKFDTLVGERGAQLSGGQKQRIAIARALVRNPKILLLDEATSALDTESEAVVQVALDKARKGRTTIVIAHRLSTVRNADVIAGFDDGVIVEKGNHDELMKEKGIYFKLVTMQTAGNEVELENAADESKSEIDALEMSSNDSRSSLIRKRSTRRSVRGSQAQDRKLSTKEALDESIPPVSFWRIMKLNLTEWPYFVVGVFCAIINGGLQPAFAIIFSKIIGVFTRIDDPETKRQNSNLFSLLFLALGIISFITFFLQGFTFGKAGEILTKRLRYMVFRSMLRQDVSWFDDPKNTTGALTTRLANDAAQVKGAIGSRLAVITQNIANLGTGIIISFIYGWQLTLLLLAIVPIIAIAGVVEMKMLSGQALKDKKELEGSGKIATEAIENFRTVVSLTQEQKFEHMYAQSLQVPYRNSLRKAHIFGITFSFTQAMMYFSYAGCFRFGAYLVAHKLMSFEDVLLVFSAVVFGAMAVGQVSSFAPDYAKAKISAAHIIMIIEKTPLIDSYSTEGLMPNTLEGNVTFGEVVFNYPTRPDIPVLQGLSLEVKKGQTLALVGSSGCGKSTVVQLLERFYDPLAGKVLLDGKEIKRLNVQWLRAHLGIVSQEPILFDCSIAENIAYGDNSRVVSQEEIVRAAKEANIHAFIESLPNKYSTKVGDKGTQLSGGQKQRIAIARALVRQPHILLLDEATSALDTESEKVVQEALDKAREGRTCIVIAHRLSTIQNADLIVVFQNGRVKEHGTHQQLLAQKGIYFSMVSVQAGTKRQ
T2 sequence (P43245 whole entry): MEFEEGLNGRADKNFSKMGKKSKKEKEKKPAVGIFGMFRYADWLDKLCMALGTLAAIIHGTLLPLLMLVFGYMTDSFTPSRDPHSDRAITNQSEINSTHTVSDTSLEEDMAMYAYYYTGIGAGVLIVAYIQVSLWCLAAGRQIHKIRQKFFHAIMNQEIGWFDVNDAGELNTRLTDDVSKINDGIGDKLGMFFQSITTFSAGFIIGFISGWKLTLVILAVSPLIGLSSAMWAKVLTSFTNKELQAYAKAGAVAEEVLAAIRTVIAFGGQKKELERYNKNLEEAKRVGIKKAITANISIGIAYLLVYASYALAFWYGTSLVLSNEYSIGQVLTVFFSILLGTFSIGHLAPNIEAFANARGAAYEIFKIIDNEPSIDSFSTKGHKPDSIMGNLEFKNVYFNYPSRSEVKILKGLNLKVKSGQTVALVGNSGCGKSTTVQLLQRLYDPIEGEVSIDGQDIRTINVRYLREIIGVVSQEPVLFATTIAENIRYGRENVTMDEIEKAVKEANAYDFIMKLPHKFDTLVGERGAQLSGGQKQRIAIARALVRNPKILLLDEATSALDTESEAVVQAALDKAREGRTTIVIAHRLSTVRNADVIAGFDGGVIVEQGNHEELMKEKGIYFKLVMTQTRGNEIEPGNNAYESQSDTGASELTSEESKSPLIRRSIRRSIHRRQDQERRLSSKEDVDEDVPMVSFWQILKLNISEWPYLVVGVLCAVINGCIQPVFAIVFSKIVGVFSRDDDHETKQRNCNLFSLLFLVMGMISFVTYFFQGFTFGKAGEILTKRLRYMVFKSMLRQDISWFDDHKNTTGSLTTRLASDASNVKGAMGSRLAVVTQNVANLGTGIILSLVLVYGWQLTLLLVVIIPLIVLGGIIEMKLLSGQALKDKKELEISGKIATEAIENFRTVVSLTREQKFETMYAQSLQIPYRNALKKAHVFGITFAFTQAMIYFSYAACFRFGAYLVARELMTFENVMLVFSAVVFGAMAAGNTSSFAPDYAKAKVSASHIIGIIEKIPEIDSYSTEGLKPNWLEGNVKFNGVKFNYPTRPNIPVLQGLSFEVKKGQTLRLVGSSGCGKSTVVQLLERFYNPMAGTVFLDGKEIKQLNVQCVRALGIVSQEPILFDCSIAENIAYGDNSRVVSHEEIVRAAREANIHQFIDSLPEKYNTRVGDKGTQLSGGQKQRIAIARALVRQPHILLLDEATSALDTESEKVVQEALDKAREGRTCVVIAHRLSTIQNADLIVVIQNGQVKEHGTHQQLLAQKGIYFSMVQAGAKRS

| inhibition at 0.5 h, 10 µM [2] [%] | Activity [3] | inhibition at 0.5 h, 1 µM [8] [%] | inhibition at 0.5 h, 3 µM [9] [%] | Activity [10] | Activity [11] | SMILES | inhibition in vivo at 8 mg/kg [1] [%] | Activity [4] | Activity [5] [µg/kg] | Activity [6] [µg/kg] | inhibition in vivo at 2 mg/kg [7] [%] | Activity [12] | Activity [13] | Activity [14] [µg/kg] | Activity [15] [g] |
| --- | --- | --- | --- | --- | --- | --- | --- | --- | --- | --- | --- | --- | --- | --- | --- |
| 98.7 | Active |  |  |  |  | COc1ccc(CCN(C)CCCC(C#N)(c2ccc(OC)c(OC)c2)C(C)C)cc1OC (stereo unspecified) [VERAPAMIL] | -66.4 | inactive | 44 | 55 |  |  |  |  |  |
| 69.3 | Active | 35.2 | 60.5 | Active | Active | CCCCCCCCN/C(=N/C#N)N1CCc2cc(OC)c(OC)cc2C1Cc1ccc(OC)c(OC)c1 (stereo unspecified) | -59.5 | inactive | 26.7 | 31.5 | -62.2 | Active | Not Active | 22.4 |  |
|  |  |  |  |  |  | COc1cccc2c1C(=O)c1c(O)c3c(c(O)c1C2=O)C[C@@](O)(C(=O)CO)C[C@@H]3O[C@H]1C[C@H](N)[C@H](O)[C@H](C)O1 [DOXORUBICIN] |  |  |  |  |  |  |  |  | 2.17 |
